Test results taken from ChEMBL document CHEMBL5653608 (Br J Pharmacol, 2011).

Tests used:
[1] = Induction of relaxation in nifedipine-induced carbachol pre-contracted rings of Beagle dog bronchioles incubated for 1 hr; format: functional, tissue-based, Canis lupus familiaris, Bronchiole
How it was run: (§1)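 Beagle bronchiole rings held at 1 g tension in Krebs at 37°C (with propranolol and phentolamine), primed with 80 mM KCl. Rings were precontracted with 1 µM carbachol, then antagonist (3–100 nM) or vehicle was equilibrated for 1 h. Cumulative PGE2 relaxation curves followed, with final 10 µM nifedipine defining maximal relaxation. KB by the Lew and Angus method.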

[2] = Induction of relaxation in […] C57BL/6 mouse trachea at 0.1 to 30 uM incubated for 30 mins relative to control (reference value: 21.6 +/- 8.8%); format: functional; parameters: scale not given: the % may be the effect or the level left; details: dose 0.1-30 µM, 0.5 h
[3] = Inhibition of EFS-induced contraction of human myometrium incubated for 60 mins; format: functional, tissue-based
How it was run: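 Human myometrial strips (donors aged 24–76) in a 15 mL Krebs bath at 37°C, under EFS at 15 V, 1.5 ms pulses, 10 s every 100 s, at a submaximal 15 Hz. Antagonist (10 or 100 nM) or vehicle was equilibrated for 60 min. Cumulative butaprost (0.1 nM–10 µM) or PGE2 (0.1 nM–3 µM) was given for at least five EFS responses per concentration. pKB was calculated from same-donor concentration ratios.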

[4] = Induction of relaxation in nifedipine-induced carbachol pre-contracted rings of Beagle dog bronchioles incubated for 1 hr relative to control; format: functional, Canis lupus familiaris, Bronchiole; parameters: scale not given: the % may be the effect or the level left; how it was run: as §1
[5] = Induction of relaxation in forskolin-induced carbachol pre-contracted C57BL/6 mouse trachea incubated for 30 mins; format: functional, tissue-based
How it was run: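 Male C57BL/6 tracheal rings at 0.35 g tension in Krebs (95% O2/5% CO2, 37°C). Rings were precontracted with 10 µM carbachol before cumulative half-log PGE2 (0.1 nM–30 µM). Curves were repeated in the same ring after 30 min with 3 nM antagonist or DMSO, and 10 µM forskolin set maximal relaxation. pKB = log(CR−1) − log[B].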

SMILES: CCCCC[C@H](O)/C=C/[C@H]1[C@H](O)CC(=O)[C@@H]1C/C=C\CCCC(=O)O [DINOPROSTONE]
- EC50 [1]: 90 nM
- Activity [2]: 65.4%
- IC50 [3]: 17.3 nM
- Activity [4]: 82%
- EC50 [5]: 133 nM
